In ChEMBL document CHEMBL1128214, “Structure-based design of sulfonamide-substituted non-peptidic HIV protease inhibitors” (J Med Chem, 1995):

What was measured:
[1] = test system: Human immunodeficiency virus 1; assay: Antiviral potency of compound determined against human immunodeficiency virus type 1; format: functional, organism-based
Outline: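 Antiviral activity measured in MT4 cells acutely infected with HIV-1 IIIB; potency reported as IC50.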

[2] = molecular target: Human immunodeficiency virus type 1 protease (Human immunodeficiency virus 1, UniProt Q72874); assay: Inhibitory activity against HIV-1 protease
[3] = Time of maximum concentration was determined in an aqueous sodium hydroxide solution adjusted to pH 10 at 5 mg/kg dosage administered perorally in rats; format: ADME, organism-based; design: dose 5 mg/kg, route oral; conditions: rat, in vivo, po
Outline: (§1)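 Single oral dose given as an aqueous sodium hydroxide solution adjusted to pH 10. Plasma concentrations were followed over time. Cmax, tmax and bioavailability (F) were calculated from the time-course data by noncompartmental analysis. Values are mean ± SD.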

[4] = The half life time estimated was determined in an aqueous sodium hydroxide solution adjusted to pH 10 at 2.5 mg/kg dosage administered intravenously in rats; format: ADME, organism-based; design: dose 2.5 mg/kg, route intravenous; conditions: rat, in vivo, iv
Outline: (§2)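 Plasma concentration–time data were analysed by noncompartmental methods. The […] (β) and half-life were estimated, and total body clearance and steady-state volume of distribution were calculated. Values are mean ± SD.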

[5] = Time of maximum concentration was determined in an aqueous sodium hydroxide solution adjusted to pH 10 at 10 mg/kg dosage administered perorally in dog; format: ADME, organism-based, Canis lupus familiaris; design: dose 10 mg/kg, route oral; conditions: in vivo, po; outline: as §1
[6] = The half life time estimated was determined in an aqueous sodium hydroxide solution adjusted to pH 10 at 5 mg/kg dosage administered intravenously in dog; format: ADME, organism-based; design: dose 5 mg/kg, route intravenous; conditions: in vivo, iv; outline: as §2
[7] = Bioavailability (F) was determined in an aqueous sodium hydroxide solution adjusted to pH 10 at 10 mg/kg dosage administered perorally in dog; format: ADME, organism-based; conditions: eutheria, in vivo, po; outline: as §1
[8] = The steady-state volume of distribution was determined in an aqueous sodium hydroxide solution adjusted to pH 10 at 2.5 mg/kg administered intravenously dosage in rats; format: ADME, organism-based; design: dose 2.5 mg/kg, route intravenous; conditions: rat, in vivo, iv, read-out: Vss; outline: as §2
[9] = Maximum concentration was determined in an aqueous sodium hydroxide solution adjusted to pH 10 at 5 mg/kg dosage administered perorally in rats; format: ADME, organism-based; design: dose 5 mg/kg, route oral; conditions: rat, in vivo, po; outline: as §1
[10] = Maximum concentration was determined in an aqueous sodium hydroxide solution adjusted to pH 10 at 10 mg/kg dosage administered perorally in dog; format: ADME, organism-based, Canis lupus familiaris; design: dose 10 mg/kg, route oral; conditions: in vivo, po; outline: as §1
[11] = Bioavailability (F) was determined in an aqueous sodium hydroxide solution adjusted to pH 10 at 5 mg/kg dosage administered perorally in rats; format: ADME, organism-based; conditions: eutheria, in vivo, po; outline: as §1
[12] = The total body administered intravenously in dog; format: ADME, organism-based, Canis lupus familiaris; conditions: in vivo, iv, read-out: Vss; outline: as §2

**Q.** Which IC50 [1] does the source give for `O=c1c2c(oc(O)c1C(c1cccc(NS(=O)(=O)c3ccccc3)c1)C1CC1)CCCCCC2` (stereo not drawn) here?
**A.** 5000 nM

**Q.** For `Cc1cccc(S(=O)(=O)Nc2cccc(C(c3c(O)c4c(oc3=O)CCCCCC4)C3CC3)c2)c1` (stereo not drawn), which IC50 [1] is on record?
**A.** 4000 nM

**Q.** What about the Ki [2] of the same compound?
**A.** 5 nM

**Q.** Which IC50 [1] does the source give for `N#Cc1ccc(S(=O)(=O)Nc2cccc(C(c3c(O)c4c(oc3=O)CCCCCC4)C3CC3)c2)cc1` (stereo not drawn) here?
**A.** 1500 nM

**Q.** And the Tmax [3]?
**A.** 1 h

**Q.** And the half-life [4]?
**A.** 3 h

**Q.** And the Tmax [5]?
**A.** 1 h

**Q.** What about the half-life [6] of the same compound?
**A.** 6.3 h

**Q.** What about the bioavailability [7] of the same compound?
**A.** 76.7%

**Q.** And the Vd [8]?
**A.** 0.11 L/kg

**Q.** And the Cmax [9]?
**A.** 24.2 µM

**Q.** And the Cmax [10]?
**A.** 156 µM

**Q.** And the bioavailability [11]?
**A.** 41.9%

**Q.** What about the Vd [12] of the same compound?
**A.** 0.084 L/kg

**Q.** Which IC50 [1] does the source give for `Cc1ccccc1S(=O)(=O)Nc1cccc(C(c2c(O)c3c(oc2=O)CCCCCC3)C2CC2)c1` (stereo not drawn) here?
**A.** > 10000 nM

**Q.** And the Ki [2]?
**A.** 9 nM

**Q.** What does the source list for `Cc1ccc(S(=O)(=O)Nc2cccc(C(c3c(O)c4c(oc3=O)CCCCCC4)C3CC3)c2)cc1` (stereo not drawn)?
**A.** IC50 [1]: 3600 nM; Ki [2]: 3 nM
